The values below come from ChEMBL document CHEMBL1129264, “Mercaptoacyl dipeptides as orally active dual inhibitors of angiotensin-converting enzyme and neutral endopeptidase” (1996).

For experiment [1], the target named is T1, Angiotensin-converting enzyme (Rattus norvegicus) (UniProt P47820).
T1 sequence (whole entry): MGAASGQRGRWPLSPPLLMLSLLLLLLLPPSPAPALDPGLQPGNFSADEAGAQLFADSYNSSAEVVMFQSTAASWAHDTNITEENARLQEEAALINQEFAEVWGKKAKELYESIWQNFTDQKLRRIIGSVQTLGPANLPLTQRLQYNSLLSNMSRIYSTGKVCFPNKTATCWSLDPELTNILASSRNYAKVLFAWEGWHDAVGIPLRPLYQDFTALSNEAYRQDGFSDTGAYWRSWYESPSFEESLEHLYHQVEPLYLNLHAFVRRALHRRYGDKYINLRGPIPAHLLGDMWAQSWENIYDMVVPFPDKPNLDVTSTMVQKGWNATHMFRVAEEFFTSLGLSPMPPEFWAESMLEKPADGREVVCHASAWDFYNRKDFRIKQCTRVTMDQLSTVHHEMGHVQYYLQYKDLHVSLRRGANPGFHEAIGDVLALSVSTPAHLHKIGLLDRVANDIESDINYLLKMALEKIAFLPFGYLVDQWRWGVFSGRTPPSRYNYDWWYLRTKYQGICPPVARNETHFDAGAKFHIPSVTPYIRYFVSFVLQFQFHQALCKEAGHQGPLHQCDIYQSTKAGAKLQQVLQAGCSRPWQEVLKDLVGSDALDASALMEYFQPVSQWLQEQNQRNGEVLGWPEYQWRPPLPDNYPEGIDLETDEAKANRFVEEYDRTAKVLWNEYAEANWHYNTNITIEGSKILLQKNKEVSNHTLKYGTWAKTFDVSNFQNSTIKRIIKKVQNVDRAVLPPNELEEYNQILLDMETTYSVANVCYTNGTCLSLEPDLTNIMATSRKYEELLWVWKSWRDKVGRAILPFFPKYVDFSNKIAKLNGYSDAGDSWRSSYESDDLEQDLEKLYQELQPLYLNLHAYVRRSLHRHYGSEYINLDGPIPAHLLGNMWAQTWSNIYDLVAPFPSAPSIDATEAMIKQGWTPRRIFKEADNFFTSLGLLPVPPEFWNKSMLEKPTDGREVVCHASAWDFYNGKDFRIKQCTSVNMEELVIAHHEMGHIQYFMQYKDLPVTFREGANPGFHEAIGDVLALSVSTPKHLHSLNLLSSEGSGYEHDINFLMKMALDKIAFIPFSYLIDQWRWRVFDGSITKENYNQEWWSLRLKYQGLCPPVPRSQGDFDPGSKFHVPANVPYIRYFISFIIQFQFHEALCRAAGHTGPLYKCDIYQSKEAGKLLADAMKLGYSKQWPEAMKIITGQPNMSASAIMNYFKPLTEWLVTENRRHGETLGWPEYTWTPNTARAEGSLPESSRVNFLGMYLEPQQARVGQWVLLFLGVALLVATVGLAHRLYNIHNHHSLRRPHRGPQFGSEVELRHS
Put plainly: Compound was tested for plasma inhibition of Angiotensin I converting enzyme activity in the conscious rat. Expressed as Inhibition of AI pressor response at 2 hr at a dose of 14.1 mg/kg po. The class given is organism-based. On the set-up: dose 14.1 mg/kg. The essentials: (§1)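 Male conscious normotensive Sprague-Dawley rats (275-390 g), given femoral arterial and venous catheters under methohexital sodium (75 mg/kg ip) anesthesia. Next day, pressor responses to three angiotensin-I challenges (300 ng/kg iv) recorded by direct arterial pressure. Compound then dosed orally, and AI challenge repeated at set times. Each post-dose response compared with the mean of the three baseline responses, giving % inhibition.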

In experiment [2] the target is T1, Angiotensin-converting enzyme (Rattus norvegicus). Put plainly: Compound was tested for plasma inhibition of Angiotensin I converting enzyme activity in the conscious rat. Expressed as Inhibition of AI pressor response at 1 hr at a dose of 14.1 mg/kg po. The class given is organism-based. On the set-up: dose 14.1 mg/kg. The method in brief:
as §1

Experiment [3] shares this target. Put plainly: Compound was tested for plasma inhibition of Angiotensin I converting enzyme activity in the conscious rat. Expressed as Inhibition of AI pressor response at 2 hr at a dose of 12.5 mg/kg po. The class given is organism-based. Details: dose 12.5 mg/kg. The essentials:
as §1

The target is the same in experiment [4]. Briefly: Compound was tested for plasma inhibition of Angiotensin I converting enzyme activity in the conscious rat. Expressed as Inhibition of AI pressor response at 6 hr at a dose of 12.5 mg/kg po. On the set-up: dose 12.5 mg/kg. The experiment is classed as organism-based. The essentials: (§2)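 Male conscious normotensive Sprague-Dawley rats (275-390 g), prepared under methohexital sodium (75 mg/kg ip) with femoral arterial and venous catheters. The next day, pressor responses to three angiotensin-I challenges (300 ng/kg iv) were recorded. Compound was then given orally and angiotensin-I challenges were repeated at set times. Percent inhibition is relative to the mean of the three baseline responses.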

The target is the same in experiment [5]. Put plainly: Compound was tested for plasma inhibition of Angiotensin I converting enzyme activity in the conscious rat. Expressed as Inhibition of AI pressor response at 4 hr at a dose of 12.5 mg/kg po. The experiment is classed as organism-based. Details: dose 12.5 mg/kg. The essentials:
as §1

For experiment [6] the target is unchanged. Put plainly: Compound was tested for plasma inhibition of Angiotensin I converting enzyme activity in the conscious rat. Expressed as Inhibition of AI pressor response at 1 hr at a dose of 12.5 mg/kg po. The class given is organism-based. Details: dose 12.5 mg/kg. The method in brief: as §1
Experiment [7] shares this target. Put plainly: Compound was tested for plasma inhibition of Angiotensin I converting enzyme activity in the conscious rat. Expressed as Inhibition of AI pressor response at 2 hr at a dose of 13.3 mg/kg po. The experiment is classed as organism-based. Details: dose 13.3 mg/kg. The essentials: as §1
The target is the same in experiment [8]. Put plainly: Compound was tested for plasma inhibition of Angiotensin I converting enzyme activity in the conscious rat. Expressed as Inhibition of AI pressor response at 1 hr at a dose of 13.3 mg/kg po. The class given is organism-based. On the set-up: dose 13.3 mg/kg. The method in brief:
as §1

For experiment [9] the target is unchanged. Briefly: Compound was tested for plasma inhibition of Angiotensin I converting enzyme activity in the conscious rat. Expressed as Inhibition of AI pressor response at 6 hr at a dose of 13.3 mg/kg po. The experiment is classed as organism-based. On the set-up: dose 13.3 mg/kg. The method in brief:
as §2

Experiment [10] shares this target. Put plainly: Compound was tested for plasma inhibition of Angiotensin I converting enzyme activity in the conscious rat. Expressed as Inhibition of AI pressor response at 4 hr at a dose of 13.3 mg/kg po. The experiment is classed as organism-based. Details: dose 13.3 mg/kg. The essentials: as §2
Experiment [11] has the same target. Put plainly: Compound was tested for plasma inhibition of Angiotensin I converting enzyme activity in the conscious rat. Expressed as Inhibition of AI pressor response at 6 hr at a dose of 14.3 mg/kg po. The experiment is classed as organism-based. Details: dose 14.3 mg/kg. The method in brief:
as §2

Experiment [12] concerns Rattus norvegicus. Put plainly: Plasma ANF Concentration in the Conscious Rat at a dose of 14.3(po)mg/kg at 1 h. The experiment is classed as functional. The essentials:
(§3)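 Male Sprague-Dawley rats (275-390 g), catheterized in femoral artery and vein under ketamine (150 mg/kg)/acepromazine, tethered and recovered 24 h, studied conscious. Continuous iv rat ANF(99-126) infusion at 450 ng/kg/min for 5 h; baseline blood at 60 min, then oral dosing, sampling at 30-240 min.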

Experiment [13] has as its target T1, Angiotensin-converting enzyme (Rattus norvegicus). Put plainly: Compound was tested for plasma inhibition of Angiotensin I converting enzyme activity in the conscious rat. Expressed as Inhibition of AI pressor response at 1 hr at a dose of 14.3 mg/kg po. The experiment is classed as organism-based. Details: dose 14.3 mg/kg. The method in brief:
as §1

For experiment [14], the system named is Rattus norvegicus. Briefly: Plasma ANF Concentration in the Conscious Rat at a dose of 14.3(po)mg/kg at 2 h. The experiment is classed as functional. The essentials:
as §3

In experiment [15] the target is T1, Angiotensin-converting enzyme (Rattus norvegicus). Put plainly: Compound was tested for plasma inhibition of Angiotensin I converting enzyme activity in the conscious rat. Expressed as Inhibition of AI pressor response at 4 hr at a dose of 14.3 mg/kg po. The class given is organism-based. Details: dose 14.3 mg/kg. The essentials: as §2
Experiment [16] shares this target. Put plainly: Compound was tested for plasma inhibition of Angiotensin I converting enzyme activity in the conscious rat. Expressed as Inhibition of AI pressor response at 2 hr at a dose of 14.3 mg/kg po. The class given is organism-based. On the set-up: dose 14.3 mg/kg. The essentials: as §1
For experiment [17], the system named is Rattus norvegicus. Put plainly: Plasma ANF Concentration in the Conscious Rat at a dose of 14.3(po)mg/kg at 4 h. The class given is functional. The method in brief: as §3
Experiment [18] relates to Rattus norvegicus. Put plainly: Plasma ANF Concentration in the Conscious Rat at a dose of 14.3(po)mg/kg at 0.5 h. The class given is functional. The method in brief:
as §3

The term inhibition denotes the change of the read-out against control, counted positive when it falls. Take `CCCCOC(=O)[C@H](Cc1ccc(O)cc1)NC(=O)C1(NC(=O)[C@H](SC(=O)C2CCCCC2)C(C)C)CCCC1`: the figures for the inhibition in experiment [1] and in experiment [2] were 8% and -3%, respectively.
In the case of `CCOC(=O)[C@H](Cc1ccc(O)cc1)NC(=O)C1(NC(=O)[C@H](SC(=O)COC)C(C)C)CCCC1`, the inhibition in experiment [3] came out at 77%; in [4] it was 34%; in experiment [5] it was 70%; in [6], 81%.
In the case of `CCOC(=O)[C@H](Cc1ccc(O)cc1)NC(=O)C1(NC(=O)[C@H](SC(=O)c2ccccn2)C(C)C)CCCC1`, the inhibition in experiment [7] is 11%; in experiment [8], 10%; in [9] it was 12%; in experiment [10], 8%.
For `CCOC(=O)[C@H](Cc1ccc(OC(=O)c2cccnc2)cc1)NC(=O)C1(NC(=O)[C@H](SC(C)=O)C(C)C)CCCC1`, the inhibition in experiment [11] amounted to 60%; in experiment [13], 78%; in experiment [15], 67%; in [16], 75%. The Control in experiment [12] is on record as 234%; in [14], 246%; in [17] it was 277%; in experiment [18] it was 246%.
